KLK5 inh: blocks human kallikrein 5 protease activity; Q9Y337; recombinant hK5, fluorogenic AMC substrate cleavage; inhibition, % at 5 µM; actives 0.59% (n = 210,000); AID 873;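 active = inhibition of 40% or more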;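 also: 0% = enzyme controls without compound and 100% = no-enzyme blanks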
thrombin 1536: inhibitors of human thrombin; P00734; alpha-thrombin, Boc-VPR-AMC fluorogenic substrate cleavage; inhibition, % at 5 µM; actives 0.26% (n = 220,000);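 active = inhibition at or above 40%; inactive = inhibition below 40%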;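 also: 0% = enzyme with no compound and 100% = wells without enzyme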
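Test system: human alpha-thrombin protein / Dosing: one concentration per compound, 5 µM, with 0.2% DMSO / Medium: pH 7.5 Tris-saline with Tween 20 / Benchmarks: no-compound enzyme wells and no-enzyme blanks / Read-out basis: percent inhibition of thrombin substrate cleavage / Timing: reaction at room temperature / Measured by: fluorescence, ex 355 nm, em 460 nm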
FXIa inh 1536: blocks human coagulation factor XIa protease activity; inhibition, % at 5 µM; P03951; purified FXIa, Boc-Glu-Ala-Arg-AMC fluorogenic substrate; actives 0.14% (n = 220,000); AID 798;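 active = inhibition of at least 40%; inactive = inhibition below 40%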;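 also: fluorescence of freed AMC excited at 355 nm; 0% = enzyme without compound and 100% = no enzyme blank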
Furin inhibitor: human furin inhibition; purified furin, fluorogenic substrate cleavage; actives 0.061% (n = 220,000); P09958; AID 463115; inhibition, % at 20 µM or 30 µM; in the data active = inhibition above about 25%
Target sequence (P09958 108-714 limits assumed): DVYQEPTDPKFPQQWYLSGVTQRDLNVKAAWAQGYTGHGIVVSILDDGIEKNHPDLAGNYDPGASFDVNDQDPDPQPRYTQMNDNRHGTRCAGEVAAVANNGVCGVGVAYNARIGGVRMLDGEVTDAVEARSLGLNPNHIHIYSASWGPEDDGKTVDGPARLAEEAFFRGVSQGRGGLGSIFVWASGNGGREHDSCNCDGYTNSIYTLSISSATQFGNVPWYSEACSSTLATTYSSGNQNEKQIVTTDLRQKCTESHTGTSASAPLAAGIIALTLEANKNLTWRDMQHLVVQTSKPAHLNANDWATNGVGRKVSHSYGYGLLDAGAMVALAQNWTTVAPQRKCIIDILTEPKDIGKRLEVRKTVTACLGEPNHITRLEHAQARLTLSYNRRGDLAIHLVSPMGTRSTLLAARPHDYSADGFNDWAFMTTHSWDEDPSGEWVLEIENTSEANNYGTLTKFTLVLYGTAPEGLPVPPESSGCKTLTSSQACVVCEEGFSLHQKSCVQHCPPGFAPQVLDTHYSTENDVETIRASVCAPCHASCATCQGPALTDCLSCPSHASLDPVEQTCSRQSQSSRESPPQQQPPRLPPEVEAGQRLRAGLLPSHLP
FXIIa inh 1536: factor XIIa (human) inhibition. actives 0.3% (n = 220,000). P00748. inhibition, % at 5 µM. purified FXIIa, Boc-QGR-AMC fluorogenic substrate, 2 h. AID 800; in the data active = inhibition above about 40%;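 also: 0% = enzyme with no compound and 100% = blank without enzyme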
Numbers without * were called inactive; x = no result given. A selection: hits, their analogues and other compounds. The true share with any hit is near 1.1%.

SMILES | KLK5 inh | thrombin 1536 | FXIa inh 1536 | Furin inhibitor | FXIIa inh 1536
CCC(=O)n1nc(-c2ccccc2)nc1NCc1ccccc1 | -3.6 | x | 0.3 | -14.9 | 9.4
CCCCCC(=O)OCCc1c(C)nc2nc[nH]n2c1=O | 14.2 | 2.9 | 2.7 | -3.2 | 3.0
O=C(COC(=O)CCc1nc2ccccc2c(=O)[nH]1)Nc1ccc(Cl)cn1 | 43.0* | 16.4 | 104.7* | -7.7 | 39.7
COc1cccc(Cn2c(NCc3ccco3)nc3c2c(=O)n(C)c(=O)n3C)c1 | 3.4 | 0.4 | 12.4 | -9.6 | 43.6*
O=C(N/N=C/C(Cl)=C\c1ccccc1)c1cnccn1 | 56.3* | 17.0 | 7.1 | 2.6 | 17.9
Cc1ccc(-n2c(C(C)C)nc3oc4ccccc4c(=O)c3c2=O)cc1 | 2.6 | 0.4 | 0.3 | -20.0 | 10.7
COc1ccc(CN2C(=O)c3cccnc3C2Nc2cc(Cl)ccc2OC)cc1 (stereo not given) | 46.4* | 4.9 | 5.0 | -17.6 | 13.5
COC(=O)[C@@H]1C[C@@]2(O)[C@H](O)[C@H](O)[C@H](O)C[C@H]2N1CC(c1ccccc1)c1ccccc1 | -1.5 | -4.3 | 0.2 | -14.9 | 1.6
Cc1cc(F)ccc1N1CCC(N2CCN(CCC(C)C)C(CCO)C2)CC1 (stereo not given) | 42.4* | 44.7* | 39.5 | -12.6 | 28.4
O=C1NC(Cc2c[nH]c3ccccc23)C(=O)N1CCOc1ccccc1 (stereo not given) | -4.2 | -5.4 | 4.8 | -31.7 | 2.0
CCNc1nc(Oc2ccccc2)nc(OC(C)C(=O)OCC)n1 (stereo not given) | -11.3 | 2.6 | -1.4 | -26.9 | 11.7
Clc1cccc(Cl)c1Cn1cnc2c(NCc3ccco3)ncnc21 | 61.2* | 14.2 | 2.7 | -18.4 | -6.1
Nc1cccc(-c2nc3ccccc3s2)c1 | -0.9 | -11.3 | -5.8 | -14.5 | -18.9
CN(O)/C=N/C(=S)Nc1ccc(Cl)cc1Cl | 0.8 | -2.2 | 0.8 | -17.9 | x
CC(=O)c1ccc(S(=O)(=O)Nc2ccc(-c3cn4c(n3)SCC4)cc2)cc1 | 4.3 | 42.0* | -0.1 | -18.3 | 5.4
CS(=O)(=O)N(Cc1ccccc1)c1ccc(C(=O)NCc2ccccc2)cc1 | -2.3 | -2.8 | -0.8 | -1.9 | 6.5
N#C/C(=N\Nc1ccccc1)C(N)=S | 27.0 | 37.6 | 34.6 | 18.5 | 107.3*
Cc1ccccc1NC(=O)CCN1CCc2ccccc2C1 | -6.6 | -2.6 | -4.5 | -30.4 | 9.2
Cc1ccc(N(C(=O)C2CCCC2)C2C=CS(=O)(=O)C2)cc1 (stereo not given) | 114.4* | 2.4 | -6.6 | -21.1 | -2.8
C/C(=N\Nc1ccc(Cl)c(C(=O)O)c1)c1cccc([N+](=O)[O-])c1 | 31.7 | 56.2* | 38.8 | 2.4 | 32.3
CCOc1cc(NC(=S)NCC2CCCO2)c(OCC)cc1NC(=O)CC(C)C (stereo not given) | 2.7 | -6.8 | -1.5 | -6.4 | 5.1
O=C(COC(=O)c1ccc([N+](=O)[O-])s1)Nc1cccc(S(=O)(=O)NC2=NCCCCC2)c1 | 1.7 | 44.8* | 5.7 | -7.7 | 5.5
COc1ccc(CN(C(=O)c2ccc3c(c2)OCCO3)C(C(=O)NC2CCCCC2)c2ccc3ncccc3c2)cc1 (stereo not given) | 149.7* | 3.5 | -6.3 | -12.0 | -0.4
OC1C2CN3CCN(C2)CC1(Cc1ccccc1)C3 (stereo not given) | -4.3 | -1.0 | -0.7 | 30.0* | 10.0
COc1ccccc1-n1c(SCc2cc(=O)oc3cc(O)ccc23)nc2ccccc2c1=O | -11.2 | -5.2 | 6.1 | -17.2 | 15.2
SMILES | KLK5 inh | thrombin 1536 | FXIa inh 1536 | Furin inhibitor | FXIIa inh 1536
Clc1ccc(-c2cccs2)nn1 | -0.1 | -0.6 | -2.7 | -19.3 | 3.7
CCCN1C(=O)C(NC(C)=O)c2ccccc21 (stereo not given) | -15.8 | -8.8 | 3.2 | -23.0 | -2.2
CC(=O)c1ccc(NC(=S)Nc2cccc3cnccc23)cc1 | 13.5 | 18.9 | 64.6* | -7.8 | 11.0
Cc1ccccc1Nc1nc(-c2sc(NC(=O)c3ccco3)nc2C)cs1 | 19.1 | 23.6 | 17.6 | -6.3 | 17.1
Oc1ccc(-c2cn3c(n2)SCC3)cc1 | -18.2 | 4.6 | -5.2 | -22.7 | 12.3
O=C(NC1CCCCC1)c1ccc(Br)o1 | 82.5* | 15.4 | 1.3 | -25.4 | 7.8
Cc1nn(-c2ccccc2)c(Cl)c1CN(C(=O)CCl)c1ccc(Cl)cc1 | 45.4* | 18.8 | 8.5 | -2.8 | 16.8
CC12CCC(c3c(C(=O)N4CCOCC4)nn(-c4ccccc4)c31)C2(C)C (stereo not given) | 40.6* | 1.6 | 31.0 | -6.8 | 40.5*
CC(=O)Nc1nnc(SCc2ccc(F)cc2)s1 | 55.5* | 12.2 | 0.9 | -14.4 | 11.1
COC(=O)c1ccc(OC(=O)C23CCC(C)(C(=O)O2)C3(C)C)cc1 (stereo not given) | 12.4 | -1.2 | -3.4 | -19.4 | 11.6
S=C(NCC1CCCO1)Nc1ccc(Nc2ccccc2)cc1 (stereo not given) | 40.1* | -3.1 | 29.3 | -5.4 | 25.3
CCOC(=O)c1c(CC(C)C)csc1/N=C/C1C(=O)CC(C)(C)CC1=O | 17.5 | 1.7 | 0.6 | -15.3 | 5.7
c1ccc(-c2csc3ncnc(NCC4COc5ccccc5O4)c23)cc1 (stereo not given) | 56.9* | 18.5 | 16.8 | -7.5 | 41.0*
Cc1cc(-c2nc3ncccc3o2)ccc1NC(=S)NC(=O)C(C)C | 19.5 | 40.4* | 37.1 | -8.1 | x
O=C(Cc1ccc([N+](=O)[O-])cc1)Nc1ccc(Cl)cc1 | 1.6 | -17.4 | -2.8 | -24.5 | 3.8
COc1cc(NC(=O)c2cc3nc(C4CC4)cc(C(F)(F)F)n3n2)c(OC)cc1Cl | 4.4 | 0.1 | 11.9 | -13.0 | 45.8*
O=C(Cn1nnc(-c2cccs2)n1)NNC(=O)c1ccccc1Cl | -7.1 | -6.3 | -4.8 | -18.7 | 1.6
O=C(c1ccc(Cl)cc1)N1CCc2c([nH]c3ccccc23)C1C(F)(F)F (stereo not given) | 2.9 | -11.5 | -6.8 | 3.8 | 0.7
Cc1cc(C)c(S(=O)(=O)NNC(=O)C2CCN(Cc3ccccc3)CC2)c(C)c1 | -4.7 | 0.7 | 4.4 | -21.9 | 11.9
O=C(Cn1nnc(-c2ccccc2)n1)OCc1ccccc1 | 3.5 | -2.7 | 4.4 | -23.1 | 5.9
CCN(CC)S(=O)(=O)c1ccc2c(c1)c(=O)c(C(=O)NCc1ccco1)cn2C | 0.2 | 62.1* | -1.4 | -12.9 | 7.2
CC(=O)OCC1CCCC2=C(C)C(=O)CCC21COC(C)=O (stereo not given) | -13.2 | 0.8 | 6.9 | -21.3 | 8.7
CC(NC(=O)c1ccco1)C(=O)OC(C)C(=O)NCc1ccccc1 (stereo not given) | 41.5* | -0.2 | 33.2 | -9.4 | 23.6
O=C(COc1ccc(Cl)cc1)Nc1cc(S(=O)(=O)N2CCCCC2)ccc1N1CCCCC1 | -2.5 | -10.3 | 2.2 | -21.9 | 9.5
O=C1C(=O)N(CCN2CCCCC2)c2ccccc21 | -9.9 | -4.0 | 16.4 | -10.9 | 24.5
CC(=O)c1c(C)nn(C(=O)c2cccs2)c1C | 55.6* | 9.6 | 7.7 | -20.9 | 15.1
O=C1c2ccccc2C(=O)N1CCN1CCCCC1 | 51.2* | 31.1 | 0.9 | -20.9 | 25.3
COc1ccc(-c2cc(C(F)F)n3ncc(C(=O)n4ccnc4C)c3n2)cc1 | -16.9 | 87.9* | -4.0 | -43.2 | -3.1
Cc1ccc(-n2c3c(c(=O)[nH]c2=O)C(NS(=O)(=O)c2ccc(Cl)cc2)(C(F)(F)F)C(=O)N3)cc1 (stereo not given) | 13.5 | 25.4 | -11.0 | -6.5 | -5.1

Assay outcomes: PubChem, several laboratories
